Legend:
Caco-2 [1] = assay: Cytotoxicity against human Caco2 cells assessed as surviving fraction at 1 uM after 24 hrs by MTT assay relative to control; assay type: functional
Summary of the method: (§1)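 Caco-2 cells were kept as monolayers in RPMI-1640 with 10% FBS, 100 U/mL penicillin and streptomycin, at 37 C in humidified 5% CO2. Cells were treated for 24 h at concentrations spanning […], and viability was read by the colorimetric MTT (Mosmann) method. Percent relative viability and IC50 were fitted in Prism.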

Caco-2 [2] = assay: Cytotoxicity against human Caco2 cells assessed as surviving fraction at 10 uM after 24 hrs by MTT assay relative to control; assay type: functional; summary of the method: as §1
Caco-2 [3] = assay: Cytotoxicity against human Caco2 cells assessed as surviving fraction at 25 uM after 24 hrs by MTT assay relative to control; assay type: functional; summary of the method: as §1
Caco-2 [4] = assay: Cytotoxicity against human Caco2 cells assessed as surviving fraction at 50 uM after 24 hrs by MTT assay relative to control; assay type: functional; summary of the method: as §1
Caco-2 [5] = assay: Cytotoxicity against human Caco2 cells assessed as surviving fraction at 100 uM after 24 hrs by MTT assay relative to control; assay type: functional; summary of the method: as §1
Caco-2 [6] = assay: Cytotoxicity against human Caco2 cells assessed as cell viability after 24 hrs by MTT assay; assay type: functional, cell-based; details: Caco-2, 24 h; summary of the method: as §1
Caco-2 [7] = assay: Induction of apoptosis in human Caco2 cells assessed as Fas-ligand concentration at 0.15 uM after 24 hrs by FASL-based ELISA (reference value: 20.5 pg/ml); assay type: functional
Caco-2 [8] = assay: Induction of apoptosis in human Caco2 cells assessed as Fas-ligand concentration at 0.3 uM after 24 hrs by FASL-based ELISA (reference value: 20.5 pg/ml); assay type: functional
Caco-2 [9] = assay: Induction of apoptosis in human Caco2 cells assessed as Fas-ligand concentration at 0.6 uM after 24 hrs by FASL-based ELISA (reference value: 20.5 pg/ml); assay type: functional
Caco-2 [10] = assay: Induction of apoptosis in human Caco2 cells assessed as caspase-3 concentration at 0.6 uM after 24 hrs by colorimetric analysis (reference value: 0.193 nmol/ml); assay type: functional
Caco-2 [11] = assay: Induction of apoptosis in human Caco2 cells assessed as caspase-3 concentration at 0.3 uM after 24 hrs by colorimetric analysis (reference value: 0.193 nmol/ml); assay type: functional
Caco-2 [12] = assay: Induction of apoptosis in human Caco2 cells assessed as caspase-3 concentration at 0.15 uM after 24 hrs by colorimetric analysis (reference value: 0.193 nmol/ml); assay type: functional
Caco-2 [13] = assay: Induction of apoptosis in human Caco2 cells assessed as Fas-ligand concentration at 62 uM after 24 hrs by FASL-based ELISA (reference value: 20.5 pg/ml); assay type: functional
Summary of the method: (§2)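 Caco-2 cells were grown in RPMI-1640 with 10% FBS, penicillin and streptomycin at 37 C under 5% CO2. Cells were exposed to the test agent for 24 h. Fas-ligand in the cells was then measured with a colorimetric human FASL ELISA kit and reported as pg/mL against an untreated control.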

Caco-2 [14] = assay: Induction of apoptosis in human Caco2 cells assessed as Fas-ligand concentration at 31 uM after 24 hrs by FASL-based ELISA (reference value: 20.5 pg/ml); assay type: functional; summary of the method: as §2
Caco-2 [15] = assay: Induction of apoptosis in human Caco2 cells assessed as Fas-ligand concentration at 15 uM after 24 hrs by FASL-based ELISA (reference value: 20.5 pg/ml); assay type: functional; summary of the method: as §2
Caco-2 [16] = assay: Induction of apoptosis in human Caco2 cells assessed as caspase-3 concentration at 31 uM after 24 hrs by colorimetric analysis (reference value: 0.193 nmol/ml); assay type: functional
Caco-2 [17] = assay: Induction of apoptosis in human Caco2 cells assessed as caspase-3 concentration at 15 uM after 24 hrs by colorimetric analysis (reference value: 0.193 nmol/ml); assay type: functional
Caco-2 [18] = assay: Induction of apoptosis in human Caco2 cells assessed as caspase-3 concentration at 62 uM after 24 hrs by colorimetric analysis (reference value: 0.193 nmol/ml); assay type: functional
Caco-2 [19] = assay: Induction of apoptosis in human Caco2 cells assessed as Fas-ligand concentration at 31.5 uM after 24 hrs by FASL-based ELISA (reference value: 20.5 pg/ml); assay type: functional
Caco-2 [20] = assay: Induction of apoptosis in human Caco2 cells assessed as Fas-ligand concentration at 63.5 uM after 24 hrs by FASL-based ELISA (reference value: 20.5 pg/ml); assay type: functional
Caco-2 [21] = assay: Induction of apoptosis in human Caco2 cells assessed as Fas-ligand concentration at 100 uM after 24 hrs by FASL-based ELISA (reference value: 20.5 pg/ml); assay type: functional
Caco-2 [22] = assay: Induction of apoptosis in human Caco2 cells assessed as caspase-3 concentration at 62.3 uM after 24 hrs by colorimetric analysis (reference value: 0.193 nmol/ml); assay type: functional
Caco-2 [23] = assay: Induction of apoptosis in human Caco2 cells assessed as caspase-3 concentration at 100 uM after 24 hrs by colorimetric analysis (reference value: 0.193 nmol/ml); assay type: functional

Row | SMILES | Ratio (Caco-2 [1]) | Ratio (Caco-2 [2]) | Ratio (Caco-2 [3]) | Ratio (Caco-2 [4]) | Ratio (Caco-2 [5]) | IC50 (Caco-2 [6]) [nM] | also measured
1 | NS(=O)(=O)c1ccc(Nc2nc3nc(=O)[nH]c(-c4ccccc4)c3s2)cc1 | 0.371 | 0.237 | 0.285 | 0.229 | 0.227 | 334 | –
2 | NS(=O)(=O)c1ccc(Nc2nc3nc(=O)[nH]c(-c4ccc(Cl)cc4)c3s2)cc1 | 0.519 | 0.603 | 0.112 | 0.156 | 0.073 | 12700 | –
3 | COc1ccc(-c2[nH]c(=O)nc3nc(Nc4ccc(S(N)(=O)=O)cc4)sc23)cc1 | 0.477 | 0.362 | 0.473 | 0.257 | 0.167 | 667 | –
4 | NS(=O)(=O)c1ccc(NC2=NC(=O)/C(=C/c3ccccc3)S2)cc1 | 0.348 | 0.182 | 0.133 | 0.422 | 0.068 | 334 | Activity (Caco-2 [7]): 445.2 pg/mL; Activity (Caco-2 [8]): 775.2 pg/mL; Activity (Caco-2 [9]): 706.12 pg/mL; Activity (Caco-2 [10]): 0.37 nmol/mL; Activity (Caco-2 [11]): 0.38 nmol/mL; Activity (Caco-2 [12]): 0.43 nmol/mL
5 | COc1ccc(-c2[nH]c(=S)nc3nc(Nc4ccc(S(N)(=O)=O)cc4)sc23)cc1 | 0.444 | 0.344 | 0.299 | 0.186 | 0.169 | 667 | –
6 | NS(=O)(=O)c1ccc(NC2=NC(=O)/C(=C/c3ccc(Cl)cc3)S2)cc1 | 0.285 | 0.314 | 0.113 | 0.086 | 0.153 | 667 | –
7 | COc1ccc(/C=C2\SC(Nc3ccc(S(N)(=O)=O)cc3)=NC2=O)cc1 | 0.281 | 0.179 | 0.466 | 0.416 | 0.485 | 1330 | –
8 | NS(=O)(=O)c1ccc(Nc2nc3noc(-c4ccccc4)c3s2)cc1 | 0.442 | 0.335 | 0.304 | 0.295 | 0.456 | 669 | –
9 | COc1ccc(-c2onc3nc(Nc4ccc(S(N)(=O)=O)cc4)sc23)cc1 | 0.412 | 0.401 | 0.317 | 0.229 | 0.228 | 559 | –
10 | O=c1[nH]cc(F)c(=O)[nH]1 [FLUOROURACIL] | 0.405 | 0.31 | 0.325 | 0.525 | 0.254 | 31000 | Activity (Caco-2 [13]): 66.2 pg/mL; Activity (Caco-2 [14]): 140.1 pg/mL; Activity (Caco-2 [15]): 287.7 pg/mL; Activity (Caco-2 [16]): 0.8 nmol/mL; Activity (Caco-2 [17]): 0.92 nmol/mL; Activity (Caco-2 [18]): 0.73 nmol/mL
11 | NS(=O)(=O)c1ccc(Nc2nc3nc(=S)[nH]c(-c4ccc(Cl)cc4)c3s2)cc1 | 0.433 | 0.456 | 0.338 | 0.339 | 0.276 | 333 | Activity (Caco-2 [7]): 312.4 pg/mL; Activity (Caco-2 [8]): 309.4 pg/mL; Activity (Caco-2 [9]): 641.8 pg/mL; Activity (Caco-2 [10]): 0.37 nmol/mL; Activity (Caco-2 [11]): 0.366 nmol/mL; Activity (Caco-2 [12]): 0.404 nmol/mL
12 | NS(=O)(=O)c1ccc(Nc2nc3nc(=S)[nH]c(-c4ccccc4)c3s2)cc1 | 0.304 | 0.223 | 0.234 | 0.223 | 0.135 | 333 | Activity (Caco-2 [7]): 115.5 pg/mL; Activity (Caco-2 [8]): 165.7 pg/mL; Activity (Caco-2 [9]): 307.5 pg/mL; Activity (Caco-2 [10]): 0.364 nmol/mL; Activity (Caco-2 [11]): 0.34 nmol/mL; Activity (Caco-2 [12]): 0.35 nmol/mL
13 | NS(=O)(=O)c1ccc(Nc2nc3noc(-c4ccc(Cl)cc4)c3s2)cc1 | 0.319 | 0.248 | 0.219 | 0.202 | 0.197 | 333 | Activity (Caco-2 [7]): 111.3 pg/mL; Activity (Caco-2 [8]): 147.5 pg/mL; Activity (Caco-2 [9]): 312.2 pg/mL; Activity (Caco-2 [10]): 0.407 nmol/mL; Activity (Caco-2 [11]): 0.409 nmol/mL; Activity (Caco-2 [12]): 0.366 nmol/mL
14 | COc1cccc2c1C(=O)c1c(O)c3c(c(O)c1C2=O)C[C@@](O)(C(=O)CO)C[C@@H]3O[C@H]1C[C@H](N)[C@H](O)[C@H](C)O1 [DOXORUBICIN] | 0.814 | 0.597 | 0.663 | 0.552 | 0.343 | 63300 | Activity (Caco-2 [19]): 41.65 pg/mL; Activity (Caco-2 [20]): 56.41 pg/mL; Activity (Caco-2 [21]): 95.8 pg/mL; Activity (Caco-2 [16]): 0.251 nmol/mL; Activity (Caco-2 [22]): 0.26 nmol/mL; Activity (Caco-2 [23]): 0.272 nmol/mL

— ChEMBL document CHEMBL4052636, “Design, synthesis and biological evaluation of some novel sulfonamide derivatives as apoptosis inducers” (Eur J Med Chem, 2017)
